Data on 88 compounds can be found in PubChem BioAssay AID624268 (The Scripps Research Institute Molecular Screening Center, 2012).

The whole screen tested about 360,000 compounds, of which about 1,500 (0.42%) were called active.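 The calls were made as follows: active = inhibition above a per-plate cutoff of the control wells' mean inhibition plus 3 SD (cut at about 5.5% in these data); inactive = the rest.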 The entries come from a sample that favours actives as a whole.

The test system of the assay is methionyl-tRNA synthetase (Trypanosoma brucei brucei). The assay can be described thus: inhibition of trypanosome methionyl-tRNA synthetase – biochemical, luminescence, primary screen (AID 624268).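 Also: 0% = DMSO wells median and 100% = median of wells with control inhibitor compound.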 As to conditions: purified T. brucei MetRS, ATP depletion, Kinase-Glo luminescence; at 11.9 µM; hits give high values. Summed up: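 technique = Kinase-Glo luminescence, ATP depletion format | system = purified MetRS (methionyl-tRNA synthetase) enzyme from Trypanosoma brucei | timing = 15 min preincubation, 2 h reaction, all 25 °C | evaluation = percent inhibition versus plate control medians | dosing = single dose, 11.9 µM final nominal, 0.9% final DMSO | also added = substrates ATP, L-methionine and bulk Escherichia coli tRNA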
(Kinase-Glo reads ATP consumption through a luciferase reaction.)
Take `CCc1ccc(NC(=O)N2CCc3ccccc3C2)cc1`: the inhibition is -0.43% (inactive).

`CCC(=O)N1CCC(C)(C(=O)Nc2cc(OC)c(OC)c(OC)c2)C1` (stereo not drawn): the inhibition was 0.06% (inactive).

Turning to `O=C(COC(=O)c1ncc(Cl)c(Cl)c1Cl)NNC(=O)c1ccccc1`, the inhibition is -0.19% (inactive).

As for `CCOC(=O)C1=C(c2ccccc2)NC(=O)NC1c1cc(OCC)c(O)c([N+](=O)[O-])c1` (stereo not drawn), the inhibition is -0.17% (inactive).

Regarding `O=C1c2ccccc2[C@@H]2C[C@@H](O)[C@H](Nc3ccccc3Cl)CCN12`, the inhibition is -0.62% (inactive).

As to `CCCCCn1nnnc1C1c2ccccc2C(=O)N1Cc1ccco1` (stereo not drawn), the inhibition was -0.27% (inactive).

On to `COc1ccc(OC)c(NC(=O)Cn2c(=O)oc3ccccc32)c1`, for which the inhibition was -0.7% (inactive).

On to `O=C1COc2ccc(C(=O)COC(=O)C3CC(O)CN3S(=O)(=O)c3ccc(Cl)cc3)cc2N1` (stereo not drawn), for which the inhibition was 0.64% (inactive).

For the compound `O=C(NCc1cccnc1)Nc1cccc(NC(=O)NCc2cccnc2)c1F`, the inhibition was -1.05% (inactive).

As to `Cc1ccc(NC(=O)C(C)c2cccc(C(=O)c3ccccc3)c2)cc1` (stereo not drawn), the inhibition was 67.8% (active).

Turning to `Cc1ccn2c(=O)nc(SCC(=O)NCc3ccc(F)cc3)nc2c1`, the inhibition was -0.43% (inactive).

Consider `CCCCn1c(-c2cccc(C)c2)nc2cc3[nH]c(=O)c(C(C)C)nc3cc21`, for which the inhibition was -0.06% (inactive).

As for `O=C1COc2ccc(NC(=O)N3CCN(c4ccc(F)cc4)CC3)cc2N1`, the inhibition was -0.82% (inactive).

For the compound `O=C(Nc1ccc(S(=O)(=O)Nc2ncccn2)cc1)c1cncc(Br)c1`, the inhibition was 64.2% (active).

As for `COC(=O)/C(=C\Nc1ccccc1)NC(=O)c1ccc(Cl)cc1Cl`, the inhibition is 43% (active).

Turning to `C[C@H]1CN([C@@H](C)CO)C(=O)c2cc(-c3ccccc3F)cnc2O[C@H]1CN(C)C(=O)C1CCOCC1`, the inhibition was -1.85% (inactive).

As for `CN(CC(=O)NCc1ccc2c(c1)OCO2)CC(=O)Nc1ccc(F)c(F)c1F`, the inhibition is -0.42% (inactive).

Take `Cc1c(CN2CCC(CO)(CCOc3ccccc3)CC2)[nH]c2ccc(Cl)cc12`: the inhibition is 8.27% (active).

As to `COc1ccc(C2CC(c3ccc(Cl)cc3Cl)Nc3nc(N)nn32)cc1OC` (stereo not drawn), the inhibition is 9.33% (active).

With `O=C(Cc1ccc(S(=O)(=O)N2CCOCC2)s1)NCCC(c1ccccc1)c1ccccc1`, the inhibition is -0.24% (inactive).

With `Cc1csc(/N=C/N(C)C)c1C#N`, the inhibition was -0.21% (inactive).

As for `Cc1cc(C)cc(NC(=O)N(C)Cc2ccccc2)c1`, the inhibition is 6.26% (active).

For `O=C(NCc1cc(C(F)(F)F)cc(C(F)(F)F)c1)C1CC(c2cccc(F)c2)=NO1` (stereo not drawn), the inhibition is -0.13% (inactive).

On to `COc1ccc(S(=O)(=O)c2c[nH]c(=S)[nH]c2=O)cc1Cl`, for which the inhibition was -0.79% (inactive).

Consider `CSc1ccc(S(=O)(=O)NCc2ccc(Cl)cc2)cc1`, for which the inhibition is -1.21% (inactive).

As to `COc1cccc(CC2(CO)CCN(Cc3cnc(-c4cccc(C)c4)nc3)CC2)c1`, the inhibition is -0.01% (inactive).

In the case of `NS(=O)(=O)c1ccc(CCNC(=O)NC2CCCCC2)cc1`, the inhibition is -1.44% (inactive).

For the compound `O=C(NCCOc1ccccc1F)Nc1ccc(Br)cc1`, the inhibition is 2.66% (inactive).

For the compound `O=C(c1ccco1)N1CCN(CC(=O)N(C2CCCCC2)C2CCS(=O)(=O)C2)CC1` (stereo not drawn), the inhibition was -0.62% (inactive).

Regarding `O=C(CSc1nnc(-c2c[nH]c3ccccc23)n1-c1ccc(F)cc1)NCc1ccco1`, the inhibition is 3.05% (inactive).

With `CCCC(NC(=O)c1ccco1)c1nc2ccccc2[nH]1` (stereo not drawn), the inhibition is 0.25% (inactive).

As for `Cc1ccnc(NC(=O)Cn2ccc([N+](=O)[O-])n2)c1`, the inhibition is 1.25% (inactive).

Consider `COc1ccc(S(=O)(=O)N2CCOC2CNC(=O)C(=O)NCc2ccncc2)cc1C` (stereo not drawn), for which the inhibition was -0.16% (inactive).

On to `Cc1c(NC(=O)Nc2cccc([N+](=O)[O-])c2)c(=O)n(-c2ccccc2)n1C`, for which the inhibition is -0.43% (inactive).

`O=C(CCCN1CCc2[nH]c3ccc(F)cc3c2C1)c1ccc(F)cc1`: the inhibition was 0.35% (inactive).

Take `Nc1cc(N)nc(SCc2cccc(F)c2)n1`: the inhibition is -0.35% (inactive).

In the case of `O=C(NNC(=O)c1ccc(Cl)cc1Cl)c1cccs1`, the inhibition is -0.62% (inactive).

In the case of `CCOC(=O)C(=CNNc1ccsc1C(=O)OC)C(=O)OCC`, the inhibition is 0.74% (inactive).

`O=C1CCCN1CCCNc1ncnc2c1[nH]c1ccccc12`: the inhibition was 37.3% (active).

Turning to `C=CCC(Nc1ccccc1)c1cccc(OC)c1OC` (stereo not drawn), the inhibition is 0.2% (inactive).

`CCO[C@@H]1OC(C(=O)NCc2nc3ccccc3[nH]2)=C[C@H](C2CCCCC2)[C@H]1CCCO`: the inhibition was 15.3% (active).

In the case of `COc1ccccc1OCC(=O)Nc1c2c(nn1-c1ccc(F)cc1)CS(=O)(=O)C2`, the inhibition is 0.18% (inactive).

With `Cc1c(O)c(C)c2c(c1O)C(=O)C[C@@H](c1ccccc1)O2`, the inhibition was 1.18% (inactive).

As to `Cc1ccc(S(=O)(=O)c2c[nH]c3ccc(C)cc3c2=O)cc1`, the inhibition is 8.92% (active).

Take `COc1cccc(NC(=O)CN(C)C(=O)c2cc(C3CC3)nn2-c2ccccc2)c1`: the inhibition is -0.11% (inactive).

For the compound `Cc1cc(/C=N/n2cnnc2)c(C)n1-c1ccc2ncccc2c1`, the inhibition is 0.03% (inactive).

Regarding `COCCN1C(=O)N(c2ccc(Cl)cc2)C(=O)C1CC(=O)Nc1cc(OC)cc(OC)c1` (stereo not drawn), the inhibition was 0.28% (inactive).

For the compound `CC(C)(C)c1ccc(S(=O)(=O)NC(=O)C2(C)CCN2C(=O)CC2CC2)cc1` (stereo not drawn), the inhibition is -0.1% (inactive).

As to `O=C(N[C@H]1CC[C@H](CC(=O)N2CCCCC2)O[C@@H]1CO)c1cccc(F)c1`, the inhibition was -0.31% (inactive).

Turning to `Cn1c(N)c(C(=O)COC(=O)c2cccc(S(=O)(=O)N3CCOCC3)c2)c(=O)n(C)c1=O`, the inhibition is 0.03% (inactive).

In the case of `Cc1ccccc1OCC(=O)NNC(=O)c1ccc(-n2cncn2)c([N+](=O)[O-])c1`, the inhibition is 8.29% (active).

Take `O=c1cc(CN2CCCCCCC2)c2c(ccc3ccccc32)o1`: the inhibition was 0.63% (inactive).

Consider `O=C(OCc1nc2ccccc2[nH]1)C1CCCCC1`, for which the inhibition was 14.4% (active).

`CCCc1nnc(NC(=O)CCC(=O)NC2CC2)s1`: the inhibition was 0.11% (inactive).

On to `CC1(C)CC(=O)C=C(c2cccc3c2Oc2ccccc2S3)C1`, for which the inhibition is -0.11% (inactive).

In the case of `CC(C)Oc1ccc(Cc2n[nH]c(=S)n2Cc2ccccc2)cc1Cl`, the inhibition was -0.26% (inactive).

Take `COCCNC(=O)CN1C(=O)CSc2ncccc21`: the inhibition is 0.04% (inactive).

As for `CCOc1ccc2c(c1)c(=O)c(S(=O)(=O)c1ccc(C)cc1)cn2CC`, the inhibition is -0.11% (inactive).

For `CN1CCCN(C(=O)C2CCCCC2)CC1`, the inhibition is -0.59% (inactive).

Regarding `Cc1nn(C)c(Oc2ccc(Cl)cc2)c1C=O`, the inhibition was -0.76% (inactive).

On to `Cc1ccc(CCCOC(=O)C[N+]2(C)CCCC2)cc1`, for which the inhibition was -0.15% (inactive).

For `CCn1c(SCC(=O)Nc2ccccc2F)nc2c(c1=O)SC(C)C2` (stereo not drawn), the inhibition is -0.06% (inactive).

Take `Cc1ccc(S(=O)(=O)N2CCN(C(=O)c3ccc(-n4cncn4)c([N+](=O)[O-])c3)CC2)cc1`: the inhibition is 1.45% (inactive).

`CCN(CC)CCNC(=O)c1ccc(NC(=O)c2c(F)cccc2Cl)cc1`: the inhibition was -0.39% (inactive).

Turning to `O=C(CSc1nc(-c2ccccc2)cs1)Nc1cccc([N+](=O)[O-])c1`, the inhibition is -0.12% (inactive).

For `C/C(=N\Nc1nc2ccccc2[nH]1)c1cccs1`, the inhibition is 2.21% (inactive).

`Cc1cc(Nc2cccc(F)c2)n2ncnc2n1`: the inhibition was 0.76% (inactive).

In the case of `CCNS(=O)(=O)c1ccc(NC(=O)c2cncc(Br)c2)cc1`, the inhibition is -0.64% (inactive).

Turning to `Cc1ccc(O)c(CNc2nc3ccccc3[nH]2)c1`, the inhibition is 72.6% (active).

With `O=C(Nc1ccccc1Cl)/C(Cl)=C(\Cl)S(=O)c1ccccc1` (stereo not drawn), the inhibition was -0.49% (inactive).

Turning to `CCOC(=O)C1CCN(S(=O)(=O)c2c(C)noc2C)CC1`, the inhibition was -0.02% (inactive).

As for `O=C(COc1ccccc1F)NNC(=O)c1ccc(N2CCCCC2)c([N+](=O)[O-])c1`, the inhibition was -0.55% (inactive).

As for `CCN=c1sc(C(=O)Nc2ccccc2)c(C)n1CC`, the inhibition was 0.54% (inactive).

Regarding `O=C(Nc1ccccc1)Nc1nnc(COc2ccccc2F)s1`, the inhibition was 17.3% (active).

In the case of `Oc1[nH]c2ccc(Br)cc2c1N=Nc1nn[nH]n1`, the inhibition was 5.61% (active).

On to `Cc1nn(Cc2ccccc2)c(C)c1C(=O)NCCCN1CCCC1=O`, for which the inhibition was -0.02% (inactive).

As to `CCn1c(SCC(=O)N(C)C2CCS(=O)(=O)C2)nnc1-c1cccs1` (stereo not drawn), the inhibition was -0.25% (inactive).

For `CCSc1nsc(NC(=O)Nc2cccc(C(C)=O)c2)n1`, the inhibition was -0.36% (inactive).

As to `NS(=O)(=O)c1ccc(CCNC(=O)Nc2ccc(Cl)cc2)cc1`, the inhibition is 26.5% (active).

In the case of `NC1=NC(=O)S/C1=C\c1ccc(O)cc1`, the inhibition was 22.9% (active).

With `CC(C)NC(=O)c1ccc(Sc2ccccc2)c([N+](=O)[O-])c1`, the inhibition was -1.54% (inactive).

For the compound `O=C(Nc1cccc([N+](=O)[O-])c1)N1CCc2ccccc2C1`, the inhibition was 7.11% (active).

In the case of `Cc1cccc(N2CCN(C(c3ccc(N(C)C)cc3)c3nnnn3C(C)(C)C)CC2)c1C` (stereo not drawn), the inhibition was -1.18% (inactive).

As for `O=C(CC(O)(C(F)(F)F)C(F)(F)F)Nc1ccc(Cl)c(Cl)c1`, the inhibition was 1.83% (inactive).

For the compound `CCCCN1C[C@H](c2ccc(Br)cc2)[C@@H](CC(=O)Nc2ccc(Br)cc2)C1=O`, the inhibition is 38.6% (active).

For the compound `CC(CCN1CCN=C1N(C)C)c1ccccc1` (stereo not drawn), the inhibition is -0.2% (inactive).

In the case of `Cc1c(NC(=O)CCC2CCCCC2)cc(C(=O)N2CCOCC2)cc1[N+](=O)[O-]`, the inhibition was -2.05% (inactive).

For the compound `COc1cc(C2C(C#N)=C(C)NC3=C2C(=O)CC(C)(C)C3)ccc1O` (stereo not drawn), the inhibition is -1.19% (inactive).

Usually inhibition stands for the drop in the measured response relative to a control, in per cent.
